Structures are written as SMILES.

One may read the IC50 as the concentration at which inhibition is half-maximal. A lower IC50 goes with higher potency. Usually clearance stands for a measure of how efficiently the substance is removed, as volume per time. Read a high clearance as a high capacity for elimination. A word on the half-life: it is the time needed for the level to fall by half in the phase considered. A high value points to slow loss. By AUC(0-t) is commonly meant exposure summed from dosing to a finite time, without extrapolation to infinity. Read a high AUC(0-t) as more exposure. As a reminder, the bioavailability is the share of a dose that reaches the circulation, judged against a reference dose that is usually intravenous.

The target of data set [1] is Proto-oncogene tyrosine-protein kinase LCK (Mus musculus, UniProt P06240). The data set is described as follows: Inhibition of murine Lck by TR-FRET assay. For orientation: TR-FRET usually uses a lanthanide donor and a delayed reading to cut background.
In data set [2] the target is Tyrosine-protein kinase BTK (Homo sapiens, UniProt Q06187). The data set is described as follows: Inhibition of Btk.
In data set [3] the target is Tyrosine-protein kinase Lyn (Homo sapiens, UniProt P07948). Nature of the data set: Inhibition of Lyn.
The target of data set [4] is T1, Tyrosine-protein kinase TXK (Homo sapiens, UniProt P42681).
T1 sequence (P42681 whole entry): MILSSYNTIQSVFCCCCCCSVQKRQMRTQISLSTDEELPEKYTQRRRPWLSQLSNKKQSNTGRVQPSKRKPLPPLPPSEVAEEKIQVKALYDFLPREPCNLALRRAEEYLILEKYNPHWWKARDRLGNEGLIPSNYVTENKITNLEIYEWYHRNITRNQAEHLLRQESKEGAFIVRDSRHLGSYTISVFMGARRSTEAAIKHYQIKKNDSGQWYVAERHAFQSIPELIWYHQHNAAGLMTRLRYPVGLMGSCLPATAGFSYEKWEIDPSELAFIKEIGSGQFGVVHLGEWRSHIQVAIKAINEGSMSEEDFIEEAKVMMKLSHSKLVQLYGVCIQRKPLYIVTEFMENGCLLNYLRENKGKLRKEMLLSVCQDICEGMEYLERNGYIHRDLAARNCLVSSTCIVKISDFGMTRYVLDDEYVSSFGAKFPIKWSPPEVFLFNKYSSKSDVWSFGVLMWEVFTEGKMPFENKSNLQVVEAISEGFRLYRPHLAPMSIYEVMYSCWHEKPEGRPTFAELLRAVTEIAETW
The data set is described as follows: Inhibition of Txk.

Data set [5] is described as follows: Plasma clearance in BALB/c mouse at 1 mg/kg, iv. It is filed as ADME, organism-based. Also on record: dose 1 mg/kg, route intravenous. In short, it runs like this:
(§1)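 Blood sampled over 8 h. Plasma protein-precipitated with acetonitrile, dried under nitrogen, reconstituted in 10:90 acetonitrile:water. Quantified by LC-MS/MS on an ODS3 column with a 0.1% formic acid water/acetonitrile gradient.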

A short description of data set [6]: Volume of distribution at steady state in BALB/c mouse at 1 mg/kg, iv. Particulars: in vivo, read-out: Vdss. Format: ADME, organism-based. More on the design: dose 1 mg/kg, route intravenous. The gist of the method:
as §1

Data set [7] is described as follows: Half life in BALB/c mouse at 1 mg/kg, iv. Particulars: in vivo. It is filed as ADME, organism-based. Also on record: dose 1 mg/kg, route intravenous. In short, it runs like this:
as §1

The nature of data set [8]: AUC (0 to t) in BALB/c mouse at 1 mg/kg, iv. Format: ADME, organism-based. More on the design: dose 1 mg/kg, route intravenous. The conditions noted are these: plasma. The gist of the method:
as §1

Data set [9] can be described thus: AUC (0 to t) in BALB/c mouse at 1 mg/kg, po. Format: ADME, organism-based. More on the design: dose 1 mg/kg, route oral. Particulars: plasma. In short, it runs like this:
as §1

Data set [10] can be described thus: Oral bioavailability in BALB/c mouse at 1 mg/kg, po. The conditions noted are these: in vivo. It is filed as ADME, organism-based. In short, it runs like this: as §1
In data set [11] the target is Tyrosine-protein kinase SYK (Homo sapiens, UniProt P43405).
Data set [12] concerns the target Tyrosine-protein kinase Lck (Homo sapiens, UniProt P06239). The data set is described as follows: Inhibition of human Lck by TR-FRET assay.
Data set [13] is described as follows: Plasma clearance in BALB/c mouse at 2.5 mg/kg, iv. Format: ADME, organism-based. Also on record: dose 2.5 mg/kg, route intravenous. In short, it runs like this: as §1
A short description of data set [14]: Volume of distribution at steady state in BALB/c mouse at 2.5 mg/kg, iv. It is filed as ADME, organism-based. Also on record: dose 2.5 mg/kg, route intravenous. The conditions noted are these: in vivo, read-out: Vdss. The gist of the method:
as §1

Data set [15] can be described thus: Half life in BALB/c mouse at 2.5 mg/kg, iv. Format: ADME, organism-based. More on the design: dose 2.5 mg/kg, route intravenous. The conditions noted are these: in vivo. The gist of the method:
as §1

Data set [16] can be described thus: AUC (0 to t) in BALB/c mouse at 2.5 mg/kg, iv. It is filed as ADME, organism-based. More on the design: dose 2.5 mg/kg, route intravenous. Particulars: plasma. The gist of the method: as §1
A short description of data set [17]: AUC (0 to t) in BALB/c mouse at 10 mg/kg, po. It is filed as ADME, organism-based. Also on record: dose 10 mg/kg, route oral. Particulars: plasma. In short, it runs like this: as §1
The nature of data set [18]: Oral bioavailability in BALB/c mouse at 10 mg/kg, po. It is filed as ADME, organism-based. Particulars: in vivo. The gist of the method: as §1

Sequence of Tyrosine-protein kinase Lyn (P07948 whole entry): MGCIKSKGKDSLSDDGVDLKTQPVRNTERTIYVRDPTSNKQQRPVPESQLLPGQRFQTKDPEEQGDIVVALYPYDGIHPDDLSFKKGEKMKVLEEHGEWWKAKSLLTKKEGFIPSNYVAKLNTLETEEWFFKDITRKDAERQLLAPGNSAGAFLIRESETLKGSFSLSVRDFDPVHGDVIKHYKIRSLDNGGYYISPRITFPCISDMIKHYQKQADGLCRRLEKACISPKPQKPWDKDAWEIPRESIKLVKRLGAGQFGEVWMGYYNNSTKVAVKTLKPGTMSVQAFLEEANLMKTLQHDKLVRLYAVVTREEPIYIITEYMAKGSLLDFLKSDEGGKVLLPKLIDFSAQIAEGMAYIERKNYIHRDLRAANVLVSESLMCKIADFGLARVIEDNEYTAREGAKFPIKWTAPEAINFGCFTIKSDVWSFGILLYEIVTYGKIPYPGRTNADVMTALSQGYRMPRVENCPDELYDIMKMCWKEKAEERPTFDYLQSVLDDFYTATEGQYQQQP
Sequence of Proto-oncogene tyrosine-protein kinase LCK (P06240 whole entry): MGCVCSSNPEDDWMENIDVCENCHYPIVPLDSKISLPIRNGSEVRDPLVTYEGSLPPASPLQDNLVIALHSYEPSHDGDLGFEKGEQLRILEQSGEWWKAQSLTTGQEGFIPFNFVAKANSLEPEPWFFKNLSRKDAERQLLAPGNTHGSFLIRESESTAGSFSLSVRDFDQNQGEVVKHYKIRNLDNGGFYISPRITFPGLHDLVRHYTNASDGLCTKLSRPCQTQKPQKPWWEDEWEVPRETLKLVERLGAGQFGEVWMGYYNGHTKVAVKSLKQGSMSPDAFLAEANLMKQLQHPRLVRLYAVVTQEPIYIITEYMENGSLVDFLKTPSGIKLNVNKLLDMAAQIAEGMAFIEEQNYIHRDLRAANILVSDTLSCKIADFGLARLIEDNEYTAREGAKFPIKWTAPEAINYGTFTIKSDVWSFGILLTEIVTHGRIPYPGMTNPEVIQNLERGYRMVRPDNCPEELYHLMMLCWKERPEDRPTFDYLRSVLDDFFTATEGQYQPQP
Sequence of Tyrosine-protein kinase BTK (Q06187 whole entry): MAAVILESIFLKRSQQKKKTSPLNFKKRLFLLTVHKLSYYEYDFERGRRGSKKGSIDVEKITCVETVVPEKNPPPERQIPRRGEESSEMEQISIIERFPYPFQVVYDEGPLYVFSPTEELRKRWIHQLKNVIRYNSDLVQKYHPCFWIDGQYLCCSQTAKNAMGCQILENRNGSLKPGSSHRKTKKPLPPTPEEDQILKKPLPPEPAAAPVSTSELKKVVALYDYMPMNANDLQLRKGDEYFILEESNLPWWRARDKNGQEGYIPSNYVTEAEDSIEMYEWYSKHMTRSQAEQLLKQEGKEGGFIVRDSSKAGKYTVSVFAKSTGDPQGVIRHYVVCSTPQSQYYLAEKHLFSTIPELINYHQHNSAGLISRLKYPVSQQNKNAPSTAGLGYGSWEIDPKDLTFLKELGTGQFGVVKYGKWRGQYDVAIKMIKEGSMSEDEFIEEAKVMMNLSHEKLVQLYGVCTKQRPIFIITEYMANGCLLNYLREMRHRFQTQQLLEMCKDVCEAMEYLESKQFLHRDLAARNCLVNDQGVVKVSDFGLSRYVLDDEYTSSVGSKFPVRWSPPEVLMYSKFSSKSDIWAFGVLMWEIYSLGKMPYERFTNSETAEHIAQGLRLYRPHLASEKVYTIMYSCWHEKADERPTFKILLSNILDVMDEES
Sequence of Tyrosine-protein kinase Lck (P06239 whole entry): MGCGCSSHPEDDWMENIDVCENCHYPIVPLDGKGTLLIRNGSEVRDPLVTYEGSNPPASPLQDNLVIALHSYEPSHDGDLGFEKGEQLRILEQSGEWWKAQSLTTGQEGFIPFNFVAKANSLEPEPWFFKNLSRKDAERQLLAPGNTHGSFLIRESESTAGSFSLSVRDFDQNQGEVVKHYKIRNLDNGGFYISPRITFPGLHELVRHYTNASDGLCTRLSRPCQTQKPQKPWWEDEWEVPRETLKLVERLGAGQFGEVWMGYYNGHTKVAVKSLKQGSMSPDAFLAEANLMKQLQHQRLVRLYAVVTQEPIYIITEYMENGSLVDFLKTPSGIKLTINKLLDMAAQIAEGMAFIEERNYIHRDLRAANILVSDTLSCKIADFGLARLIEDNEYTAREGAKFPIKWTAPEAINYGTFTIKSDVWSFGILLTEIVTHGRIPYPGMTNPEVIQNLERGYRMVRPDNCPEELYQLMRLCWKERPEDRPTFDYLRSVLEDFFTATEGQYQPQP

As to `Cc1ccc2[nH]ncc2c1Nc1ccnc(Nc2cccc(S(N)(=O)=O)c2)n1`, the IC50 stood at 19 nM in data set [1]; 69 nM in data set [2]; 430 nM in [3]; 220 nM in [4]; 620 nM in data set [11]. Besides, in [5], the clearance was 22.4 mL/min/kg. In addition, the Vd in [6] stood at 0.7 L/kg. Also, in [7], the half-life was 31.8 min. Moreover, the AUC(0-t) came to 743 ng·h/mL in data set [8] and 190 ng·h/mL in data set [9]. Moreover, the bioavailability in data set [10] amounted to 25%.

In data set [1], `Cc1ccc(C(=O)N(C)C)cc1Nc1ccnc(Nc2cccc(C(N)=O)c2)n1` registered an IC50 of 9300 nM.

As for `Cc1ccc(NS(C)(=O)=O)cc1Nc1ccnc(Nc2cccc(C(N)=O)c2)n1`, the IC50 in data set [1] stood at 7700 nM.

Regarding `COc1cccc(Nc2ccnc(Nc3cccc(C(N)=O)c3)n2)c1`, in data set [1], inhibition was half-maximal at 2700 nM (IC50).

Turning to `CC(=O)N(C)c1cccc(Nc2ccnc(Nc3cccc(C(N)=O)c3)n2)c1`, in data set [1], the IC50 stood at 1800 nM.

Consider `Cc1ccc(O)cc1Nc1ccnc(Nc2cccc(C(N)=O)c2)n1`, for which the IC50 in [12] stood at 14 nM; in data set [1], 13 nM; in data set [2] it was 9 nM; in [3], 3 nM; in data set [4], 2 nM.

In turn, `NC(=O)c1cccc(Nc2nccc(Nc3cccc(O)c3)n2)c1` came in with an IC50 in data set [1] of 130 nM.

Take `NC(=O)c1cccc(Nc2nccc(Nc3ccc(F)cc3F)n2)c1`: it took 1100 nM to reach half-maximal inhibition in [1] (IC50).

`Cc1ccc(O)cc1Nc1ccnc(Nc2cccc(S(N)(=O)=O)c2)n1`: the half-maximal inhibitory concentration (IC50) in data set [1] amounted to 8.5 nM; in [3] it was 1 nM; in [4] it was 0.4 nM; in data set [11], 4 nM. Besides, the clearance in [13] came to 65.5 mL/min/kg. In data set [14], the Vd is 0.3 L/kg. Moreover, the half-life in data set [15] is 7.2 min. Moreover, the AUC(0-t) in data set [16] is 635 ng·h/mL; in data set [17], 2 ng·h/mL. Further, in [18], the bioavailability was less than 1%.

`NS(=O)(=O)c1cccc(Nc2nccc(Nc3ccc(F)cc3F)n2)c1` showed an IC50 in data set [1] of 350 nM.

Turning to `Cn1cnc2ccc(Nc3ccnc(Nc4cccc(C(N)=O)c4)n3)cc21`, the IC50 in data set [1] was found to be 16000 nM.

Take `Cc1cccc(O)c1Nc1ccnc(Nc2cccc(C(N)=O)c2)n1`: the IC50 in [1] was determined as 100 nM.

Turning to `Cc1ccc(F)cc1Nc1ccnc(Nc2cccc(C(N)=O)c2)n1`, the IC50 in data set [1] was 270 nM.

In data set [1], `COc1ccc(C)c(Nc2ccnc(Nc3cccc(C(N)=O)c3)n2)c1` had an IC50 of 86 nM.

`Cc1ccc(N)cc1Nc1ccnc(Nc2cccc(C(N)=O)c2)n1`: in data set [1], the IC50 was found to be 97 nM.

For the compound `Cc1ccc(Nc2ccnc(Nc3cccc(C(N)=O)c3)n2)cc1O`, the IC50 in [1] was 190 nM.

Take `NC(=O)c1cccc(Nc2nccc(Nc3cc(O)ccc3Br)n2)c1`: the 50% inhibitory concentration (IC50) in data set [1] amounted to 41 nM.

On to `Cc1cc(O)ccc1Nc1ccnc(Nc2cccc(C(N)=O)c2)n1`, for which the IC50 in [1] amounted to 40 nM.

Consider `Cn1cnc2cc(Nc3ccnc(Nc4cccc(C(N)=O)c4)n3)ccc21`, for which the IC50 in data set [1] worked out at 1800 nM.

In data set [1], `NC(=O)c1cccc(Nc2nccc(Nc3ccc4nn[nH]c4c3)n2)c1` returned an IC50 of 4400 nM.

On to `NC(=O)c1cccc(Nc2nccc(Nc3cccc4ncccc34)n2)c1`, for which the IC50 in data set [1] was 560 nM.

`Cn1ncc2c(Nc3ccnc(Nc4cccc(C(N)=O)c4)n3)cccc21` had an IC50 in data set [1] of 1600 nM.

For the compound `Cc1ccc2c(cnn2C)c1Nc1ccnc(Nc2cccc(C(N)=O)c2)n1`, it took 2800 nM to reach half-maximal inhibition in data set [1] (IC50).

In data set [1], `Cc1nc2c(Nc3ccnc(Nc4cccc(C(N)=O)c4)n3)cccc2[nH]1` displayed an IC50 of 5600 nM.

Consider `Cc1cc(Nc2ccnc(Nc3cccc(C(N)=O)c3)n2)c2cn[nH]c2c1`, for which, in data set [1], the IC50 stood at 520 nM.

Consider `Cc1ccc(Nc2ccnc(Nc3cccc(C(N)=O)c3)n2)c2cn[nH]c12`, for which, in [1], the IC50 turned out to be 55 nM.

`NC(=O)c1cccc(Nc2nccc(Nc3cccc4cn[nH]c34)n2)c1` showed an IC50 in data set [1] of 1400 nM.

Turning to `Cc1ccc2[nH]ncc2c1Nc1ccnc(Nc2cccc(C(N)=O)c2)n1`, the IC50 in data set [1] amounted to 12 nM; in data set [2], 97 nM; in data set [3], 40 nM; in data set [4] it was 28 nM; in [11], 220 nM.

`NC(=O)c1cccc(Nc2nccc(Nc3ccc4[nH]ncc4c3)n2)c1` had an IC50 in data set [1] of 3000 nM.

For the compound `NS(=O)(=O)c1cccc(Nc2nccc(Nc3cccc4[nH]ncc34)n2)c1`, in [1], the IC50 was 33 nM.

As to `Cc1ccc(Cl)cc1Nc1ccnc(Nc2cccc(C(N)=O)c2)n1`, the IC50 in data set [1] was 380 nM.

For `COc1ccc(C)c(Nc2ccnc(Nc3cccc(S(N)(=O)=O)c3)n2)c1`, in data set [1], the IC50 amounted to 54 nM.

For the compound `NC(=O)c1cccc(Nc2nccc(Nc3ccc4ncsc4c3)n2)c1`, the IC50 in [1] was found to be 3000 nM.

`Cc1cc(O)cc(Nc2ccnc(Nc3cccc(C(N)=O)c3)n2)c1` showed an IC50 in [1] of 73 nM.

Compound `CC(C)c1ccc(O)cc1Nc1ccnc(Nc2cccc(C(N)=O)c2)n1` returned an IC50 in data set [1] of 880 nM.

`Cn1ncc2ccc(Nc3ccnc(Nc4cccc(C(N)=O)c4)n3)cc21`: the midpoint of inhibition in data set [1], the IC50, lay at 8200 nM.

In [1], `NC(=O)c1cccc(Nc2nccc(Nc3cccc(F)c3)n2)c1` had an IC50 of 3300 nM.

Consider `Cc1ccc(C(N)=O)cc1Nc1ccnc(Nc2cccc(C(N)=O)c2)n1`, for which half-maximal inhibition in data set [1] (IC50) was put at 1300 nM.

The compound `Cc1ccccc1Nc1ccnc(Nc2cccc(C(N)=O)c2)n1` yielded an IC50 in data set [1] of 89 nM.

For `Cc1ccc(CN)cc1Nc1ccnc(Nc2cccc(C(N)=O)c2)n1`, in [1], it took 3400 nM to reach half-maximal inhibition (IC50).

For the compound `NC(=O)c1cccc(Nc2nccc(Nc3cccc4nn[nH]c34)n2)c1`, it took 490 nM to reach half-maximal inhibition in data set [1] (IC50).

In turn, `NC(=O)c1cccc(Nc2nccc(Nc3cccc4[nH]ncc34)n2)c1` [GW782612X] returned an IC50 in data set [1] of 100 nM.

The values are drawn from ChEMBL document CHEMBL1140683, “N-4-Pyrimidinyl-1H-indazol-4-amine inhibitors of Lck: indazoles as phenol isosteres with improved pharmacokinetics” (Bioorg Med Chem Lett, 2007).
